From PubChem BioAssay
Shown are actives, neighbours in structure and some others; about 3.5% of the full set was active somewhere.
MrgX1 PAM: positive allosteric modulators of MrgX1, primary screen, HEK293 cells, Fluo-4 calcium flux | Mas-related G-protein coupled receptor member X1 (Homo sapiens), Q96LB2 | 0.63% of 310,000 active | B-score at 10 µM | FDSS; active compounds read high;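 active = plate-corrected calcium response at least 3 library SD above typical, normal starting fluorescence, not activating the receptor alone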;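 note: compound read alongside a low EC10 to EC30 dose of BAM8-22 agonist; peak minus trough fluorescence over baseline measured at the second addition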
Target sequence (Q96LB2 whole entry, looked up): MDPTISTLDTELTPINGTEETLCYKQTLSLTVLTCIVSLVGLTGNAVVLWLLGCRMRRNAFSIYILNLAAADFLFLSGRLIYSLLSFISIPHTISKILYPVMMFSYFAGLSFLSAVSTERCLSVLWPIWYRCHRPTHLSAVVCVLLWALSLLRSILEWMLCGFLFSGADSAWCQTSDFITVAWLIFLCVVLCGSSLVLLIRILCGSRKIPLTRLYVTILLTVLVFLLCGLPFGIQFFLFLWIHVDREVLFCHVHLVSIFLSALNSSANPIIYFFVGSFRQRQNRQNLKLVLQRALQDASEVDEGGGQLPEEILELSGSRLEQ
RGS4 pot: RGS4 potentiators or activators, primary screen, cell-based, HEK293 M3R inducible RGS4, calcium flux | AID 463111, 2010 | 0.92% of 310,000 active | B-score at 10 µM | carbachol calcium flux Fluo4; active compounds read low;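 active = B-score of the integrated calcium signal more than 4 SD below the library mean, with starting fluorescence not abnormally high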;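 note: negative B-score means reduced calcium response which marks RGS4 activation or potentiation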
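Test system: HEK293 cells with stable M3R and inducible RGS4; also added: carbachol at ECmax as muscarinic agonist stimulus; schedule: dye loading 30 min 37 °C, buffer rest 30 min RT; technique: kinetic calcium fluorescence imaging with Fluo4-AM dye, 2 µM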
MrgX1 agonist: agonists of human MrgX1 receptor, primary screen, HEK293 cells, Fluo-4 calcium flux | Fluo-4 calcium fluorescence, agonist mode; active compounds read high | Mas-related G-protein coupled receptor member X1 (Homo sapiens), Q96LB2 | B-score at 10 µM | 0.44% of 310,000 active;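 active = calcium response B-score plate-corrected fluorescence ratio at least 3 library SD, with starting fluorescence B-score inside 5 SD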
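Material: MrgX1-expressing HEK293 cells; input: 15,000 cells per well; doses: test compound given as first of three sequential additions; schedule: overnight plating before 1 h dye loading; technique: Fluo-4 NW calcium-flux fluorescence, kinetic read; evaluation: baseline-normalised fluorescence change ratio, B-scored; control set: plate-wise positive and negative controls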
MrgX1 antagonist: antagonists of human MrgX1 receptor, primary screen, HEK293 cells, Fluo-4 calcium flux. BAM8-22 antagonism; active compounds read low. 1.3% of 310,000 active. B-score at 10 µM. AID 588676, 2011;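 active = calcium-response B-score plate-corrected more than 3 library SD below zero, starting fluorescence within 5 deviations, no agonist response on first addition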;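 note: peak minus trough fluorescence over baseline after final BAM8-22 challenge near maximal dose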
RGS4 inh: RGS4 inhibitors, primary screen, cell-based, HEK293 M3R inducible RGS4, calcium flux; B-score at 10 µM; 0.45% of 310,000 active; AID 463165, 2010; Fluo-4 calcium flux; active compounds read high; triggered by carbachol at its EC20; Regulator of G-protein signaling 4 (Homo sapiens), P49798;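 active = B-score, a plate-corrected calcium signal, over three deviations above library mean, with baseline fluorescence within five deviations of library mean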;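 note: RGS4 expression induced by doxycycline in cells with stable M3 receptor; B-score is computed from the integrated fluorescence ratio over baseline after carbachol; higher B-score means a larger calcium signal and so more RGS4 inhibition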
Target sequence (P49798 whole entry, looked up): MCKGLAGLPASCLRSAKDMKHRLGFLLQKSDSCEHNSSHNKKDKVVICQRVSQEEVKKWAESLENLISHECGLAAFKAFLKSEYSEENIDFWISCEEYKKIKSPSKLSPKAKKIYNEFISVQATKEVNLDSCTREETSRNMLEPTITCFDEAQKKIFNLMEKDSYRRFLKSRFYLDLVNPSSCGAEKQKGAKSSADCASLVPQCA
RGS4 inh valid: enhanced carbachol calcium response, M3R/RGS4 cells, RGS4 inhibitor project, cell-based, validation screen, HEK293 M3R/RGS4, calcium flux | carbachol calcium Fluo-4 fluorescence; carbachol added at its EC20; 0 = buffer wells, 100 = carbachol control | 65% of 1,700 active | calcium response, % at 10 µM | AID 492999, 2010 | shares compounds with RGS4 inh;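 active = duplicate-averaged calcium response above the buffer-only control mean plus 5 SD of those controls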;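 note: integrated fluorescence ratio F max minus min over baseline F0; higher response in RGS4-induced cells means RGS4 inhibition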
RGS4 uninduced: carbachol calcium response in non-induced M3R cells, confirmation, counter-screen for RGS4 inhibitor project, cell-based, HEK293 M3R. shares compounds with RGS4 inh. carbachol calcium Fluo-4; submaximal (EC20) carbachol stimulus; buffer wells 0%, carbachol control wells 100%. activity (percent), % at 10 µM. 20% of 1,900 active. AID 493000, 2010; call rule not given here;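 note: RGS4 induction absent so cells express M3R without RGS4; higher means more calcium signal and flags a non-specific hit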
M3R basal Ca ctr: second RGS4 inhibitor counter-screen in uninduced cells lacking carbachol; shares compounds with RGS4 inh; HEK293 M3R/RGS4 non-induced, Fluo-4 calcium, no carbachol; normalised: buffer wells 0%, carbachol wells 100%; calcium response (agonist-mode artifact), % at 10 µM; 22% of 1,900 active; AID 493001;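 active = duplicate-averaged calcium rise in uninduced cells above buffer wells' mean plus 5 SD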
Active calls of the source: *; i = inactive; · = no result given.

SMILES	MrgX1 PAM	RGS4 pot	MrgX1 agonist	MrgX1 antagonist	RGS4 inh	RGS4 inh valid	RGS4 uninduced	M3R basal Ca ctr
CC(C)(CO)NS(=O)(=O)c1ccc2c(c1)Cc1cc(S(=O)(=O)NC(C)(C)CO)ccc1-2	i	i	i	i	i	·	·	·
CCn1nc(NS(=O)(=O)c2ccccc2)c2cc3cccc(C)c3nc21	i	i	i	i	i	·	i	i
CCCc1sc(N/N=C/c2ccccn2)nc1-c1ccc(Br)cc1	i	i	i	i	i	·	i	i
CCn1cc([N+](=O)[O-])c(C(=O)N2N=C(c3ccc4ccccc4c3)CC2c2ccccc2O)n1 (configuration not stated)	i	i	i	i	i	·	i	i
CS/C(=N\S(=O)(=O)c1ccccc1)c1ccccc1	i	i	i	i	i	·	·	·
COc1ccc(C(=O)/C=C/Sc2nc3ccccc3o2)cc1	i	i	i	i	24.4*	9.5%*	i	i
O=C(COC(=O)CNC(=O)c1ccc(Cl)cc1Cl)Nc1ccc(N2CCOCC2)cc1	i	i	i	i	i	·	·	·
C/C(=N\NC(=O)CNc1ccccc1)c1ccccc1	i	i	i	i	i	·	·	·
Cc1onc(-c2ccccc2)c1NC(=O)N(CCC#N)Cc1cccs1	i	i	i	i	i	i	i	i
COc1ccc(OC)c(S(=O)(=O)NC2CC(=O)N(c3cccc(F)c3)C2)c1 (configuration not stated)	i	i	i	i	i	·	·	·
Cc1ccc(OCC(=O)N/N=C/c2cn(C)c3ccccc23)cc1	i	i	i	i	i	·	i	i
COc1ccccc1-c1c(-c2ccc(O)cc2O)n[nH]c1C(F)(F)F	i	i	i	i	10.8*	39.5%*	33.0%*	i
Nc1sc(-c2ccccc2)cc1C(=O)N/N=C/c1ccc(Cl)cc1	i	i	i	i	4.73*	14.5%*	28.5%*	i
Cc1cc(C)c2c(-n3cccc3)c(C(=O)NNS(=O)(=O)c3ccc(Cl)cc3)sc2n1	i	i	i	i	i	·	·	·
C/C(=N\NC(=O)c1ccc(O)cc1)c1cccc(NC(=O)c2ccc(Cl)cc2)c1	i	i	i	i	i	·	·	·
Cc1cccnc1Nc1nc(-c2ccc(O)cc2)cs1	i	i	i	i	i	·	·	·
CCOc1cccc(-c2c(C(=O)N/N=C/c3ccsc3)nnn2-c2nonc2N)c1	i	i	i	i	i	·	i	i
CN(C)C=NC(=O)c1ccc(N2CCN(c3ncc(C(F)(F)F)cc3Cl)CC2)cc1	i	i	i	i	8.24*	18.0%*	i	i
COc1ccc(NC(=O)CNC(=O)Cc2ccccc2)cc1	i	i	i	i	i	·	·	·
Nc1nc2ccc(S(=O)(=O)c3ccc4nc(N)sc4c3)cc2s1	i	i	i	i	6.3*	i	i	i
Cc1ccc(NC(=O)CC2Oc3ccc(C)cc3NC2=O)c(C)c1 (configuration not stated)	i	i	i	i	i	·	·	·
O=[N+]([O-])c1ccccc1S(=O)(=O)Nc1ccn(Cc2c(F)cccc2Cl)n1	i	i	i	i	i	·	·	·
Cc1ccc(Nc2nc(N)nc(CN3CCN(Cc4ccc5c(c4)OCO5)CC3)n2)cc1	i	i	i	i	i	i	i	i
COc1cc(/C=C2\COC/C(=C\c3cc(OC)c(OC)c(OC)c3)C2=O)cc(OC)c1OC	·	i	·	·	6.4*	20.5%*	i	i
COc1ccc(/C=C2\C(=O)ON=C2c2ccccc2)cc1OC	i	i	i	i	i	·	i	8.5%*
SMILES	MrgX1 PAM	RGS4 pot	MrgX1 agonist	MrgX1 antagonist	RGS4 inh	RGS4 inh valid	RGS4 uninduced	M3R basal Ca ctr
Cc1nc(Nc2ccccc2)sc1C(=O)c1ccc(F)cc1	i	i	i	i	i	·	·	·
O=C(O)CCc1ccc(-c2ccccc2)o1	i	i	i	i	5.06*	5.0%*	i	i
CSc1n[nH]c(NC(C)=O)n1	i	i	i	i	i	·	·	·
O=C1NC2(CCN(Cc3ccccc3)CC2)Oc2ccccc21	i	i	i	i	i	·	·	·
Cc1cc(N=Nc2ccccc2)c(NCC(O)C(O)C(O)CO)cc1C (configuration not stated)	i	i	i	i	9.62*	35.5%*	38.0%*	i
Cc1cc(NC(=O)CSc2nc3sc(C)c(C)c3c(=O)n2C2CCCC2)no1	i	i	i	i	i	·	·	·
CCOC(=O)c1nn(C23CC4CC(CC(C4)C2)C3)c2c1C(=O)N(c1ccc(C)cc1)C2=O	i	i	i	i	5.17*	i	i	99.5%*
CCn1cc([N+](=O)[O-])c(C(=O)N2N=C(c3ccc(O)c(OC)c3)CC2c2ccccc2O)n1 (configuration not stated)	i	i	i	i	i	·	i	i
O=C(NCc1ccccc1)C12CC3CC(CC(Br)(C3)C1)C2	i	i	i	i	i	·	·	·
CCOC(=O)c1cc2sc(C)cc2n1CC(=O)N(CC)CC	i	i	i	i	i	·	·	·
CCN(Cc1ccncc1)Cc1c(O)ccc2cc(Br)ccc12	·	i	·	·	4.76*	i	i	i
O=C(O)CCCN1C(=O)/C(=C\C(Cl)=C\c2ccccc2)SC1=S	i	i	i	i	14.8*	44.5%*	i	i
COc1ccc(N(C)C(=O)CCS(=O)(=O)c2cccc3nonc23)c(OC)c1	i	i	i	i	i	·	·	·
